Measured values reported in the EternaBench riboswitch data.

Tested on: MS2 coat protein
Test: apparent Kd, MS2 coat protein; higher = weaker binding; RNA-MaP array; FMN 200 µM where present
Outline: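 Two titrations, one without ligand and one with constant ligand, were run with SNAP-549-labelled MS2 coat protein from 0.7 or 1.5 nM, doubling to 3 µM. The targets were designs transcribed by stalled E. coli RNA polymerase on Illumina sequencing-chip clusters, in 100 mM Tris-HCl pH 7.5, 80 mM KCl, 4 mM MgCl2, BSA, DTT, yeast tRNA and Tween-20. The apparent Kd is the median of filtered per-cluster binding-curve fits, with green signal normalised to red-channel RNA signal and control-cluster median Fmax.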

[1] = designed as: ON switch for flavin mononucleotide, no ligand
[2] = ligand present: flavin mononucleotide, designed as: ON switch for flavin mononucleotide
[3] = designed as: OFF switch for flavin mononucleotide, no ligand
[4] = ligand present: flavin mononucleotide, designed as: OFF switch for flavin mononucleotide

Sequence | apparent Kd [1] | apparent Kd [2] | apparent Kd [3] | apparent Kd [4]
GGUCCAUCAUGAGGAUAUGGCACCUUAUUGGUGCCAGAAGGCAUGUCUAUAGACAUGAGGAUCACCCAUGUAAUAAAGUGGACC | 922 nM | 49.3 nM | – | –
GGUCCAUCAUGAGGAUAUGGCACCUUAUUGGUGCCAGAAGGCAUGUCUUUAGACAUGAGGAUCACCCAUGUAAUAAAUUGGACC | 1150 nM | 76.5 nM | – | –
GGUCCGCACUAGAAGGGUGACAUGAGGAUCACCCAUGUGCACUUCCGCUCUUAGCGGAAAGUGCCACAGGAUAUAGUGUGGAUU | 80.6 nM | 20.3 nM | – | –
GGUCGUCACAUUUACAUGAGGAUCACCCAUGUCGAAAGACAUGAGGAUAUGCAUCCUAAUUGGAUGCAGAAGGCAUGGACGACC | 445 nM | 249 nM | – | –
GGUCUGACAUAAGGAUAUGCUCAGGAAUACUGAGCAGAAGGUAUGUGAAAACAUGAGGAUCACCCAUGUGAUCAAUACAGACCA | 18 nM | 20.9 nM | – | –
GGUCUUCAAGUCAGGAUAUCGUCUAAUCGAUCUAACGAGAAGGGACAUGAGGAUCACCCAUGUCGUCUCAUCAG | – | – | 19.1 nM | 28.5 nM
GGUGCACGCACAGGAUAUCCGGCGACGCUCGUCGGAGAAGGGUGACAUGAGGAUCACCCAUGUACGUGCAACUCAGUUUGAGAG | 35.7 nM | 28.1 nM | – | –
GGUGCAUGUGAGAAGGCGAUCAUGAAACAUGAUCGAGGAUAUCAUGUAAACAUGAGGAUCACCCAUGUAUGGGAAAAGUGCACC | 97.9 nM | 10.1 nM | – | –
GGUGCCAUGUAGAAGGCAGAUCUGAUUCAGAUCUGAGGAUAUACAUGAGGAUCACCCAUGUAAGGGCACCGCACGAGAGUGCAA | – | – | 6.56 nM | 10.2 nM
GGUGCGAUGUAGAAGGCAGAUCUGAUUCAGAUCUGAGGAUAUACAUGAGGAUCACCCAUGUAAAGGCACCGCACGAGAGUGCAA | – | – | 7.12 nM | 11.3 nM
GGUGCGUAUGUGAGGAUAUGCUGGUCCUUGGAUCAGCAGAAGGCACAUGAGGAUCACCCAUGUGGUGUCGUGCC | – | – | 114 nM | 20.8 nM
GGUGCGUAUGUGAGGAUAUGCUGGUCCUUGGAUCGGCAGAAGGCACAUGAGGAUCACCCAUGUGGUGUCGUACC | – | – | 339 nM | 24.4 nM
GGUGCGUUUGUGAGGAUAUGCUGGUCCUUGGAUCAGCAGAAGGCACAUGAGGAUCACCCAUGUGGUGUCGUCCC | – | – | 348 nM | 44.7 nM
GGUGCGUUUGUGAGGAUAUGCUGGUCCUUGGUUCGGCAGAAGGCACAUGAGGAUCACCCAUGUGGUGUCGUACC | – | – | 16.7 nM | 48.8 nM
GGUGCUGUGUAGAAGGCAGAUCUGAUUCAGAUCUGAGGAUAUACAUGAGGAUCACCCAUGUUAAGCACCAGCACGAGAGUGCAA | – | – | 5.8 nM | 8.54 nM
GGUGGACAUGAGGAUCACCCAUGUGAGGAUAUCGGCUGGCUAGUGGCGGAUGGCUUCUCGAGAAGGCGCAUAGU | – | – | 76.9 nM | 66 nM
GGUGGCCGAGGAUAUACGGACGUGUCGCCGGGUGUCGUGGGACAUGAGGAUCACCCAUGUAGAAGGUGGUUGUC | – | – | 187 nM | 147 nM
GGUGGCGUGAUAACGCUAGAUAUAACAUGAGGAUCACCCAUGUAGGAUAUCCCGCCGAGAGGGCGGGAGAAGGACAAUCAAUGG | – | – | 45.2 nM | 47.2 nM
GGUGGCGUGAUAACGCUAGAUAUAACAUGAGGAUCACCCAUGUAGGAUAUCCUGCCGAGAGGGCGGGAGAAGGACAACCAAUGG | – | – | 41.9 nM | 41.8 nM
GGUGGUCCUGUUACAUGAGGAUCACCCAUGUGAGGGCCACGUAGAAGGACCCAGAACUCCUUUGGGUAGGAUAUAUGGGCCUUC | – | – | 4.78 nM | 5.97 nM
GGUGUCGCAUGAGGAUAUGGUCAGCUUUGCUGACCAGAAGGCAUGUCGAUAGACAUGAGGAUCACCCAUGUAGUAAAGACACCA | 990 nM | 72.7 nM | – | –
GGUGUCGUAUGAGGAUAUGGUCAGCUUUGCUGACCAGAAGGCAUGUCAAUAGACAUGAGGAUCACCCAUGUAGUAAAGACACCA | 441 nM | 43.4 nM | – | –
GGUUAGGACAGAGGAUAUACGUGCUAGAGAUACUAGCAAAAUUUCCUCACAUGAGGAUCACCCAUGUAGAAGGCUGUCCUAUCG | – | – | 16.4 nM | 434 nM
GGUUGGCGAGGAUAUACAUGAGGAUCACCCAUGUGGUCCUGAGGCUGAUCAAGCCUAUGUAGAAGGCGCAAAUC | – | – | 215 nM | 38.1 nM
GGUUGGCGAGGAUAUACAUGAGGAUCACCCAUGUGGUCCUGCGAUAGAAUCGCCCUUUGUAGAAGGCGCGGGUC | – | – | 67 nM | 55.2 nM
GGUUGGCGAGGAUAUACAUGAGGAUCACCCAUGUGGUCCUGUGGCUGGUCAAACCUUUGUAGAAGGCGCGGGUC | – | – | 236 nM | 228 nM
GGUUGUCAUCGUCAUCCUUUCGGUACAUGAGGAUCACCCAUGUAGGAUAUGCUGCGUUCGAUGUGGCAGAAGGGCGUGUGUGUU | – | – | 22.1 nM | 40.5 nM
GGUUUAGGCGAAGGAUAUCCGUCGCGAGAUACUGGAGAAGGUCGCCUUAAUACAUGAGGAUCACCCAUGUGGCGGGUGAACCAC | – | – | 326 nM | 47.6 nM

Sequence | apparent Kd [1] | apparent Kd [2] | apparent Kd [3] | apparent Kd [4]
GUAAUACAUGAGGAUCACCCAUGUAAGGAUAUGCUAGCGGUCGGCUGACUGACUGCUAGCAGAAGGUACAUGAU | – | – | 85.1 nM | 128 nM
GUAAUUACGAGAGGAUAUUGACAUGAGGAUCACCCAUGUAUUUGGGAGUGUUCACUGAAUUCUUACGAGAAGGCUCGUAAAUAC | – | – | 213 nM | 214 nM
GUAAUUAUAUAGGAUAUCGAACUUAUUAUUUAACGAGAAGGAUGAACAUGAGGAUCACCCAUGUGGUAUCAUGG | – | – | 156 nM | 190 nM
GUACAUGAGCAGAAGGGCAAUUAAUUAAAAUUUUAUGUUUAUCAGAUAUGCAGGAUAUGUUAAACAUGAGGAUCACCCAUGUAC | 191 nM | 48.5 nM | – | –
GUACGGAAGGAGAAGGGCUAGGAGGUCCAGUUUAUGUGUGUUGCAACAUGAGGAUCACCCAUGUAGCAGGAUAUCCUUUGUACA | – | – | 85.6 nM | 177 nM
GUACGUGGACAGAAGGCGACAUGAGGAUCACCCAUGUUGGCUCGGGUAUGACCAAUCCGCAUGAUUGAGGAUAUGUCUGCGGGC | – | – | 9.07 nM | 62.4 nM
GUACUACAUGAGGAUCACCCAUGUACAAAGGUACGAGGAUAUGCAUGUACGAAAGUAUAUGCAGAAGGCGUAGUAC | 25.8 nM | 21.7 nM | – | –
GUACUGUAGUGAGGAUAUACGAGUUCGAUAGAACGGCGAUCCAUAUAUACAUGAGGAUCACCCAUGUAGAAGGCACUUCAGUAC | – | – | 7.69 nM | 100 nM
GUACUUGUGCAGAAGGGCAUUGAUUUAGGUUGUUAGGUUGAUCAGAUAUGCAGGAUAUGCUAUACAUGAGGAUCACCCAUGUUC | 92 nM | 11.7 nM | – | –
GUAGAACAUGAGGAUCACCCAUGUGAAGACGCAUGAGGAUAUAUCCGUACCUAGCAUACGAUAGAAGGCAUGAUAC | 113 nM | 49.7 nM | – | –
GUAGAACAUGAGGAUCACCCAUGUGAUUACGAUGUAGGAUAUGGGCAUGAGAAGUCAUUUCUAGAAGGGCAGAUAA | 141 nM | 154 nM | – | –
GUAGAGUAAGGAUAUGCUGAAUAGGAUAGAAUGGUUAGAAAGUAGAAGGUACAUGAGGAUCACCCAUGUAAUGU | – | – | 24.9 nM | 25.7 nM
GUAGAGUAAGGAUAUGUAGAAUAGGAUAGAAUGGUUAGAAUGCAGAAGGUACAUGAGGAUCACCCAUGUAAUGU | – | – | 22.1 nM | 21.1 nM
GUAGAGUAGUGAGGAUAUACGAGAACGAUAGUUCGGCGAUCCAUUAAUACAUGAGGAUCACCCAUGUAGAAGGCACUUCUCUAC | – | – | 7.11 nM | 90.4 nM
GUAGAGUAGUGAGGAUAUACGAGAUCGAUAGAUCGGCGAUCCAAUUAUACAUGAGGAUCACCCAUGUAGAAGGCACUUCUCUAC | – | – | 12.6 nM | 116 nM
GUAGAGUCAGGAUAUACAAAACCAUCGAUAGAUGGAUCCAUACAUGAGGAUCACCCAUGUAGAAGGGACUCUAC | – | – | 20.3 nM | 21.5 nM
GUAGCAACAUGAGGAUCACCCAUGUAGGAUAUCGCUAUUGUAAUCAUGAAACAUGAUUACAAUAGCGAGAAGGACAUAUGCUAA | – | – | 8.33 nM | 10.7 nM
GUAGCACAAACAAAUGUAACAUGAGGAUCACCCAUGUGUUAUGAGGAUAUGGAUGUGAAGUUAAUCCAGAAGGCAUUAUGCUAA | 17.2 nM | 15.1 nM | – | –
GUAGCACAAACAAAUGUAACAUGAGGAUCACCCAUGUGUUAUGAGGAUAUGGAUGUGAAGUUAAUCCAGAAGGCAUUAUGCUAC | 18.6 nM | 11.3 nM | – | –
GUAGCAUAAUCAGGAUAUUCAGAGAAUAGAUAGACAUGAGGAUCACCCAUGUGGCGAAAGCCUAGGGAGAAGGGAUAAUGCUAC | 190 nM | 32.5 nM | – | –
GUAGCAUACAGAGGAUAUUCAAACGACAAAAGUCGACAUGAGGAUCACCCAUGUGGCGAAAGCCGGGAGAAGGCUGAAUGCUAC | 15 nM | 12 nM | – | –
GUAGCAUACCAAGGAUAUUCAUAUAAUAAGUAAACAUGAGGAUCACCCAUGUAGCGAGAGCCUUGGGAGAAGGUGGAAUGCUAC | 58.7 nM | 46.7 nM | – | –
GUAGCAUACCGAGGAUAUUCUGGGCAUAAAUAAACAUGAGGAUCACCCAUGUGGCGAAAGCCUAGGGAGAAGGCGGAAUGCUAC | 14.8 nM | 13.6 nM | – | –
GUAGCAUACGGAGGAUAUGUAGGAUCCACAUGAGGAUCACCCAUGUUAAGGACAGAAGGCCGUAUGCUACAAGAGCGAAAGCUC | 10.6 nM | 12.3 nM | – | –
GUAGCAUUCUGAGGAUAUCCAUACCGGAAACGGACAUGAGGAUCACCCAUGUGGCGAAAGCCUUGGGAGAAGGCAGUAUGCUAC | 4.87 nM | 4.34 nM | – | –
GUAGCUAUCGCAGGAUAUCCUCAGGCGAAAGCCACAUGAGGAUCACCCAUGUAAAUAAAGUAUUUGGAGAAGGGCGAUAGCUAC | 710 nM | 36.1 nM | – | –
GUAGCUAUCGGAGGAUAUUCAUACCGGAAACGGACAUGAGGAUCACCCAUGUCGCGAAAGCGUUGGGAGAAGGCCGAUAGCUAC | 237 nM | 21.4 nM | – | –
